# ChEMBL document CHEMBL5376013, “Design, synthesis and biological evaluation of novel morpholinopyrimidine-5-carbonitrile derivatives as dual PI3K/mTOR inhibitors” (RSC Med Chem, 2024)
# Experiments:
# Format in all cases: functional
# Settings in all cases: read-out: GI
# T47D = assay: Antitumor activity against human T47D cells assessed as growth inhibition at 10 uM relative to control
# Method in brief: (§1)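 Drug exposure 48 h at 37 °C, 5% CO2. Adherent cells fixed with cold TCA (10% final), suspension cells with TCA (16% final). Stained with 0.4% SRB in 1% acetic acid, dissolved in 10 mM Tris, A515. Growth relative to time-zero and untreated control.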
# RPMI-8226 = assay: Antitumor activity against human RPMI-8226 cells assessed as growth inhibition at 10 uM relative to control
# Method in brief: (§2)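 After drug addition, plates were incubated 48 h at 37 °C under 5% CO2. Adherent cells were fixed with cold TCA (10% final, 60 min, 4 °C) and suspension cells with 16% final TCA. Staining used 0.4% SRB in 1% acetic acid, solubilized in 10 mM trizma, read at A515. Percent growth was calculated from time-zero, control and treated absorbances.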
# MOLT-4 = assay: Antitumor activity against human MOLT-4 cells assessed as growth inhibition at 10 uM relative to control; method in brief: as §2
# SW-620 = assay: Antitumor activity against human SW-620 cells assessed as growth inhibition at 10 uM relative to control; method in brief: as §1
# DU-145 = assay: Antitumor activity against human DU-145 cells assessed as growth inhibition at 10 uM relative to control; method in brief: as §2
# SK-MEL-5 = assay: Antitumor activity against human SK-MEL-5 cells assessed as growth inhibition at 10 uM relative to control; method in brief: as §1
# SK-MEL-2 = assay: Antitumor activity against human SK-MEL-2 cells assessed as growth inhibition at 10 uM relative to control; method in brief: as §2
# SF-295 = assay: Antitumor activity against human SF-295 cells assessed as growth inhibition at 10 uM relative to control; method in brief: as §2
# SNB-75 = assay: Antitumor activity against human SNB-75 cells assessed as growth inhibition at 10 uM relative to control; method in brief: as §1
# HOP-62 = assay: Antitumor activity against human HOP-62 cells assessed as growth inhibition at 10 uM relative to control; method in brief: as §2
# CAKI-1 = assay: Antitumor activity against human CAKI-1 cells assessed as growth inhibition at 10 uM relative to control; method in brief: as §2
# COLO 205 = assay: Antitumor activity against human COLO 205 cells assessed as growth inhibition at 10 uM relative to control; method in brief: as §2
# LOX IMVI = assay: Antitumor activity against human LOX IMVI cells assessed as growth inhibition at 10 uM relative to control; method in brief: as §2
# Malme-3M = assay: Antitumor activity against human Malme-3M cells assessed as growth inhibition at 10 uM relative to control; method in brief: as §2
# K562 = assay: Antitumor activity against human K562 cells assessed as growth inhibition at 10 uM relative to control; method in brief: as §2
# HCT-15 = assay: Antitumor activity against human HCT-15 cells assessed as growth inhibition at 10 uM relative to control; method in brief: as §2
# SK-OV-3 = assay: Antitumor activity against human SK-OV-3 cells assessed as growth inhibition at 10 uM relative to control; method in brief: as §1
# MCF7 = assay: Antitumor activity against human MCF7 cells assessed as growth inhibition at 10 uM relative to control; method in brief: as §2
# HL-60 = assay: Antitumor activity against human HL-60 cells assessed as growth inhibition at 10 uM relative to control; method in brief: as §2
# Hs-578T = assay: Antitumor activity against human Hs-578T cells assessed as growth inhibition at 10 uM relative to control; method in brief: as §2
# CCRF-CEM = assay: Antitumor activity against human CCRF-CEM cells assessed as growth inhibition at 10 uM relative to control; method in brief: as §2
# SF-268 = assay: Antitumor activity against human SF-268 cells assessed as growth inhibition at 10 uM relative to control; method in brief: as §2
# HOP-92 = assay: Antitumor activity against human HOP-92 cells assessed as growth inhibition at 10 uM relative to control; method in brief: as §2
# IGROV-1 = assay: Antitumor activity against human IGROV-1 cells assessed as growth inhibition at 10 uM relative to control; method in brief: as §2
# TK-10 = assay: Antitumor activity against human TK-10 cells assessed as growth inhibition at 10 uM relative to control; method in brief: as §1
# NCI-H226 = assay: Antitumor activity against human NCI-H226 cells assessed as growth inhibition at 10 uM relative to control; method in brief: as §2
# UACC-62 = assay: Antitumor activity against human UACC-62 cells assessed as growth inhibition at 10 uM relative to control; method in brief: as §1
# OVCAR-8 = assay: Antitumor activity against human OVCAR-8 cells assessed as growth inhibition at 10 uM relative to control; method in brief: as §2
# U-251 = assay: Antitumor activity against human U-251 cells assessed as growth inhibition at 10 uM relative to control; method in brief: as §1
# ACHN = assay: Antitumor activity against human ACHN cells assessed as growth inhibition at 10 uM relative to control; method in brief: as §2
# A498 = assay: Antitumor activity against human A498 cells assessed as growth inhibition at 10 uM relative to control; method in brief: as §2
# MDA-MB-231 = assay: Antitumor activity against human MDA-MB-231 cells assessed as growth inhibition at 10 uM relative to control; method in brief: as §2
# SN12C = assay: Antitumor activity against human SN12C cells assessed as growth inhibition at 10 uM relative to control; method in brief: as §1
# MDA-MB-468 = assay: Antitumor activity against human MDA-MB-468 cells assessed as growth inhibition at 10 uM relative to control; method in brief: as §2
# NCI/ADR-RES = assay: Antitumor activity against human NCI-ADR-RES cells assessed as growth inhibition at 10 uM relative to control; method in brief: as §2
# SF-539 = assay: Antitumor activity against human SF-539 cells assessed as growth inhibition at 10 uM relative to control; method in brief: as §2
# RXF 393 = assay: Antitumor activity against human RXF 393 cells assessed as growth inhibition at 10 uM relative to control; method in brief: as §2
# NCI-H522 = assay: Antitumor activity against human NCI-H522 cells assessed as growth inhibition at 10 uM relative to control; method in brief: as §2
# MDA-MB-435 = assay: Antitumor activity against human MDA-MB-435 cells assessed as growth inhibition at 10 uM relative to control; method in brief: as §2
# 786-0 = assay: Antitumor activity against human 786-0 cells assessed as growth inhibition at 10 uM relative to control; method in brief: as §2
# UO-31 = assay: Antitumor activity against human UO-31 cells assessed as growth inhibition at 10 uM relative to control; method in brief: as §1
# NCI-H23 = assay: Antitumor activity against human NCI-H23 cells assessed as growth inhibition at 10 uM relative to control; method in brief: as §2
# HT-29 = assay: Antitumor activity against human HT-29 cells assessed as growth inhibition at 10 uM relative to control; method in brief: as §2
# HCT-116 = assay: Antitumor activity against human HCT-116 cells assessed as growth inhibition at 10 uM relative to control; method in brief: as §2
# A549 = assay: Antitumor activity against human A549 cells assessed as growth inhibition at 10 uM relative to control; method in brief: as §2
# SR = assay: Antitumor activity against human SR cells assessed as growth inhibition at 10 uM relative to control; method in brief: as §1
smiles,measurement,setting,value
N#Cc1c(-c2ccc(Cl)cc2)nc(NN2C(=O)c3ccccc3C2=O)nc1N1CCOCC1,inhibition of growth at 10 µM,T47D,< 1%
same,inhibition of growth at 10 µM,RPMI-8226,< 1%
same,inhibition of growth at 10 µM,MOLT-4,< 1%
same,inhibition of growth at 10 µM,SW-620,< 1%
same,inhibition of growth at 10 µM,DU-145,< 1%
same,inhibition of growth at 10 µM,SK-MEL-5,< 1%
same,inhibition of growth at 10 µM,SK-MEL-2,< 1%
same,inhibition of growth at 10 µM,SF-295,< 1%
same,inhibition of growth at 10 µM,SNB-75,15.4%
same,inhibition of growth at 10 µM,HOP-62,< 1%
same,inhibition of growth at 10 µM,CAKI-1,< 1%
same,inhibition of growth at 10 µM,COLO 205,< 1%
same,inhibition of growth at 10 µM,LOX IMVI,< 1%
same,inhibition of growth at 10 µM,Malme-3M,< 1%
same,inhibition of growth at 10 µM,K562,< 1%
same,inhibition of growth at 10 µM,HCT-15,< 1%
same,inhibition of growth at 10 µM,SK-OV-3,< 1%
same,inhibition of growth at 10 µM,MCF7,1%
same,inhibition of growth at 10 µM,HL-60,< 1%
same,inhibition of growth at 10 µM,Hs-578T,< 1%
same,inhibition of growth at 10 µM,CCRF-CEM,< 1%
same,inhibition of growth at 10 µM,SF-268,< 1%
same,inhibition of growth at 10 µM,HOP-92,< 1%
same,inhibition of growth at 10 µM,IGROV-1,< 1%
same,inhibition of growth at 10 µM,TK-10,< 1%
same,inhibition of growth at 10 µM,NCI-H226,< 1%
same,inhibition of growth at 10 µM,UACC-62,< 1%
same,inhibition of growth at 10 µM,OVCAR-8,< 1%
same,inhibition of growth at 10 µM,U-251,< 1%
same,inhibition of growth at 10 µM,ACHN,< 1%
same,inhibition of growth at 10 µM,A498,< 1%
same,inhibition of growth at 10 µM,MDA-MB-231,< 1%
same,inhibition of growth at 10 µM,SN12C,< 1%
same,inhibition of growth at 10 µM,MDA-MB-468,< 1%
same,inhibition of growth at 10 µM,NCI/ADR-RES,< 1%
same,inhibition of growth at 10 µM,SF-539,< 1%
same,inhibition of growth at 10 µM,RXF 393,< 1%
same,inhibition of growth at 10 µM,NCI-H522,< 1%
same,inhibition of growth at 10 µM,MDA-MB-435,< 1%
same,inhibition of growth at 10 µM,786-0,< 1%
same,inhibition of growth at 10 µM,UO-31,15.6%
same,inhibition of growth at 10 µM,NCI-H23,< 1%
same,inhibition of growth at 10 µM,HT-29,< 1%
same,inhibition of growth at 10 µM,HCT-116,< 1%
same,inhibition of growth at 10 µM,A549,< 1%
same,inhibition of growth at 10 µM,SR,16%
N#Cc1c(-c2ccc(Cl)cc2)nc(N/N=C2/C(=O)Nc3ccc(Br)cc32)nc1N1CCOCC1,inhibition of growth at 10 µM,T47D,< 1%
same,inhibition of growth at 10 µM,RPMI-8226,< 1%
same,inhibition of growth at 10 µM,MOLT-4,< 1%
same,inhibition of growth at 10 µM,SW-620,< 1%
same,inhibition of growth at 10 µM,DU-145,< 1%
same,inhibition of growth at 10 µM,SK-MEL-5,< 1%
same,inhibition of growth at 10 µM,SK-MEL-2,< 1%
same,inhibition of growth at 10 µM,SF-295,< 1%
same,inhibition of growth at 10 µM,SNB-75,< 1%
same,inhibition of growth at 10 µM,HOP-62,< 1%
same,inhibition of growth at 10 µM,CAKI-1,< 1%
same,inhibition of growth at 10 µM,COLO 205,1%
same,inhibition of growth at 10 µM,LOX IMVI,14.6%
same,inhibition of growth at 10 µM,Malme-3M,< 1%
same,inhibition of growth at 10 µM,K562,< 1%
same,inhibition of growth at 10 µM,HCT-15,1%
same,inhibition of growth at 10 µM,SK-OV-3,< 1%
same,inhibition of growth at 10 µM,MCF7,1%
same,inhibition of growth at 10 µM,HL-60,< 1%
same,inhibition of growth at 10 µM,Hs-578T,< 1%
same,inhibition of growth at 10 µM,CCRF-CEM,< 1%
same,inhibition of growth at 10 µM,SF-268,< 1%
same,inhibition of growth at 10 µM,HOP-92,< 1%
same,inhibition of growth at 10 µM,IGROV-1,< 1%
same,inhibition of growth at 10 µM,TK-10,< 1%
same,inhibition of growth at 10 µM,NCI-H226,< 1%
same,inhibition of growth at 10 µM,UACC-62,< 1%
same,inhibition of growth at 10 µM,OVCAR-8,< 1%
same,inhibition of growth at 10 µM,U-251,33.6%
same,inhibition of growth at 10 µM,ACHN,< 1%
same,inhibition of growth at 10 µM,A498,26.3%
same,inhibition of growth at 10 µM,MDA-MB-231,14.2%
same,inhibition of growth at 10 µM,SN12C,< 1%
same,inhibition of growth at 10 µM,MDA-MB-468,< 1%
same,inhibition of growth at 10 µM,NCI/ADR-RES,< 1%
same,inhibition of growth at 10 µM,SF-539,< 1%
same,inhibition of growth at 10 µM,RXF 393,< 1%
same,inhibition of growth at 10 µM,NCI-H522,< 1%
same,inhibition of growth at 10 µM,MDA-MB-435,< 1%
same,inhibition of growth at 10 µM,786-0,< 1%
same,inhibition of growth at 10 µM,UO-31,28.7%
same,inhibition of growth at 10 µM,NCI-H23,11.9%
same,inhibition of growth at 10 µM,HT-29,< 1%
same,inhibition of growth at 10 µM,HCT-116,16.8%
same,inhibition of growth at 10 µM,A549,< 1%
same,inhibition of growth at 10 µM,SR,< 1%
